TDP2 inh = TDP2 (human) inhibition, absorbance primary screen. AID 720702. inhibition, % at 12.8 µM. recombinant TDP2, T5PNP hydrolysis, p-nitrophenol absorbance 415 nm. O95551. 370,000 compounds, 0.34% hits;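 active = inhibition above the mean of all tested compounds plus 3 SD, set per campaign, cut at about 25% in these data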;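 also: 0% = DMSO with enzyme and 100% = buffer with substrate but no TDP2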
Target sequence (O95551 whole entry, looked up): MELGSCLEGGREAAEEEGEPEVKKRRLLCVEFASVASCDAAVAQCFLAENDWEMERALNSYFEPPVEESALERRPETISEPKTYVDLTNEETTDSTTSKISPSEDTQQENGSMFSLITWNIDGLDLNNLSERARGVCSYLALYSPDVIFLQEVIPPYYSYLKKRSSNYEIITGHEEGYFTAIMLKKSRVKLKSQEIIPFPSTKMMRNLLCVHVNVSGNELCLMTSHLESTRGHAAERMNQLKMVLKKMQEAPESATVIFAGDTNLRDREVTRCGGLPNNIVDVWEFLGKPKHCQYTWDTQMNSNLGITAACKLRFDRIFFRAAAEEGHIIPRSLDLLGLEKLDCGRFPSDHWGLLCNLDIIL
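Evaluation: % inhibition relative to enzyme-containing and enzyme-free wells. Material: recombinant human TDP2. Benchmarks: enzyme-free and DMSO wells. Timing: enzyme reaction with compound for 2 h at 37 °C. Compound dosing: 12.8 µM only. Measured by: p-Nitrophenol epi absorbance. Reagent: T5PNP substrate at 5 mM, a TopII-DNA adduct mimic. Replication: single well per compound.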
SIAE inh = inhibitors of human sialic acid acetylesterase SIAE; SIAE FP-Rh probe binding, fluorescence polarization; inhibition, % at 9.66 µM; 370,000 compounds, 0.69% hits; Q9HAT2;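 active = inhibition above a cutoff: mean of compounds within the control limits plus 3 SD of those, cut at about 17% in these data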;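 also: 0% = plate median of compound wells and 100% = probe without SIAE protein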
HTRA1 inhibitor = HTRA1 (human) protease inhibition; Q92743; recombinant HTRA1, FP-rhodamine activity-based probe, fluorescence polarization; inhibition, % at 5.96 µM; 340,000 compounds, 0.5% hits; AID 504803; in the data active = inhibition above about 36%;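 also: 0% = enzyme with DMSO and 100% = wells lacking enzyme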
ABHD4 inh = ABHD4 (mouse) inhibition, primary FP screen | purified mABHD4, FP-Rh probe fluorescence polarization | 370,000 compounds, 0.54% hits | Q8VD66 | inhibition, % at 8.92 µM;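 active = inhibition exceeding the mean over every tested compound plus 3 SD, cut at about 30% in these data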;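 also: 0% = plate median of compound wells and 100% = S159A mutant with DMSO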
Target sequence (Q8VD66 whole entry, looked up): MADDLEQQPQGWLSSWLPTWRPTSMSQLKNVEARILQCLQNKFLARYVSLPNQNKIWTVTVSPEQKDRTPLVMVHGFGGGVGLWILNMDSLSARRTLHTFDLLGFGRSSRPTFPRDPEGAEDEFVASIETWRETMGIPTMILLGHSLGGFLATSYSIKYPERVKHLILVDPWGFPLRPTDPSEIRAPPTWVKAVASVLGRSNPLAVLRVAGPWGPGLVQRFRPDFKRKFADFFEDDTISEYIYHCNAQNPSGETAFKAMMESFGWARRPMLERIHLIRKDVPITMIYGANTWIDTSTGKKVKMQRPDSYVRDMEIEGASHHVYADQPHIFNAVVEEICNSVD
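System: mouse ABHD4 enzyme, wild type / Medium: HEPES pH 7.0, NaCl, Pluronic buffer / Reagent: FP-Rh activity-based fluorescent probe / Control set: S159A mutant high control, sample median low control / Detection: fluorescence polarization with parallel and perpendicular emission, 525/598 nm / Schedule: 45 min + 60 min at 25 °C / Compound dosing: 8.92 µM, single dose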
TCR-CD3 inh = inhibitors of human TCR-CD3 interaction; TAMRA-labeled TCR probe fluorescence, biochemical; inhibition, % at 9.4 µM; 360,000 compounds, 0.37% hits; in the data active = inhibition above about 19%;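 also: recombinant mutant TCR 2C K166C tagged with TAMRA read by polarization; 0% = receptor in buffer alone and 100% = receptor with positive control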
LEDGF integ inh = blocks HIV-1 LEDGF/p75-dependent DNA integration; TR-FRET IN-LEDGF/p75 DNA integration, Eu/Cy5; inhibition, % at 3.7 µM; 370,000 compounds, 0.64% hits; AID 743269;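 active = inhibition above the screen-wide mean plus 3 SD, cut at about 13% in these data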;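 also: signal is the Cy5 over europium emission ratio at 671 and 618 nm; 0% = plate median of compound wells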
IN multimer up = activates HIV-1 integrase multimerization in LEDGF counter-screen; 2,000 compounds, 17% hits; shares compounds with LEDGF integ inh; activation, % at 7.7 µM; TR-FRET HIV-1 integrase multimerization, biochemical; in the data active = activation above about 8.9%
TR-FRET interf = optically interferes with TR-FRET readout in LEDGF counter-screen; TR-FRET optical interference counterscreen, HIV-1 IN multimerization; shares compounds with LEDGF integ inh; AID 1053135; inhibition, % at 7.7 µM; 2,000 tested, under 10 active;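 active = inhibition above the mean over all tested compounds plus 3 SD, which no compound reached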;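 also: 0% = integrase with antibodies and DMSO and 100% = antibodies without integrase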
LEDGF integ conf = LEDGF/p75-dependent HIV-1 integration inhibition, confirmation; shares compounds with LEDGF integ inh; TR-FRET LEDGF/p75-dependent HIV-1 integration, biochemical; inhibition, % at 3.7 µM; 2,000 compounds, 36% hits; AID 1053136; in the data active = inhibition above about 14%
Starred values were filed as active, the others as inactive; nt = no result given. An excerpt weighted towards active compounds, which were near 2.2% of everything screened.

SMILES | TDP2 inh | SIAE inh | HTRA1 inhibitor | ABHD4 inh | TCR-CD3 inh | LEDGF integ inh | IN multimer up | TR-FRET interf | LEDGF integ conf
C=CC(=O)N1C/C(=C/c2ccc(F)cc2)C(=O)/C(=C\c2ccc(F)cc2)C1 | -14 | -8 | -15 | -12 | 4 | 14* | 11* | -54 | 18*
COCCn1nnnc1C(c1ccccc1OC)N1CCc2ccccc2C1 (configuration not stated) | 7 | 2 | 4 | 2 | -6 | 33* | 1 | -6 | -4
COc1cc(N)c2ncccc2c1Cl | 47* | 15 | 6 | 34* | 10 | 44* | -1 | 3 | 6
CCOC(=O)CC[C@@]1(C(=O)OCC)C[C@@H](CC(=O)NCc2ccc(C)o2)C(=O)N2CCCC=C21 | 2 | -4 | nt | 2 | nt | -3 | nt | nt | nt
O=C(c1cccc([N+](=O)[O-])c1)c1ccccn1 | 15 | 4 | 0 | -1 | 8 | 1 | nt | nt | nt
CCC[C@H]1[C@@H](NC(=O)c2ccc(OC)cc2)CC[C@@]23CCCN2C(=O)CCC[C@@H]13 | -1 | 2 | nt | 2 | nt | 1 | nt | nt | nt
CCCCc1cc(=O)oc2cc(C)cc(OCC(=O)Nc3cccnc3)c12 | -2 | -12 | -8 | -6 | 5 | 3 | nt | nt | nt
CCOc1ccc(CN2C(=O)c3ccccc3C2=O)cc1C(=O)O | -1 | 3 | 0 | 2 | 3 | -4 | nt | nt | nt
Cc1ccc(C(=O)N2CCN(c3ccccc3O)CC2)cc1S(=O)(=O)N1CCCCC1 | -6 | 12 | -4 | 3 | 3 | 2 | nt | nt | nt
CCOC(=O)C1=NNC(C(=O)OCC)C1C(=O)OCC (configuration not stated) | 5 | 0 | -2 | 4 | -4 | 0 | nt | nt | nt
COC(=O)c1ccc(NC(=S)N2CCN(Cc3ccccc3Cl)CC2)cc1 | -10 | 0 | -16 | 3 | 1 | 76* | 0 | -1 | -10
O=C(N/N=C/C=C/c1ccco1)/C(=C/c1ccccc1)NC(=O)c1ccccc1 | -19 | 8 | 14 | 3 | 0 | 18* | 8 | -39 | 29*
O=C(NCCCN1CCCC1=O)c1cc2nc(-c3ccco3)cc(C(F)(F)F)n2n1 | -7 | 1 | 4 | 2 | -3 | 20* | -1 | 3 | 6
CC(=O)N1CCN(c2ccc(NCc3cccc(C)c3)cc2)CC1 | 21 | 7 | 17 | 29 | -1 | 14* | 3 | -17 | -2
C[C@H](CO)N1C[C@H](C)[C@@H](CN(C)C(=O)Nc2ccc(-c3cccs3)cc2)OCc2cn(nn2)CCCC1=O | 5 | 6 | nt | 0 | 2 | -3 | nt | nt | nt
CC1=CC(C)(C)NC(=S)N1c1ccc(C)cc1 | 5 | 5 | -2 | 1 | -1 | 21* | -2 | 8 | 4
O=C1CC(c2ccc(O)c(O)c2)Oc2cc(O)cc(O)c21 (configuration not stated) | 2 | 8 | 27 | 23 | 11 | 13* | 3 | -13 | 23*
Cc1nn(-c2ccccc2)c(N2CCCC2)c1/C=N/NC(=O)c1ccccc1O | 1 | 4 | 8 | 15 | 5 | -4 | nt | nt | nt
CC(C)C[C@H]1CNC(=O)C(=O)N1C[C@@H]1CCCN1C[C@H](Cc1ccccc1)N1C[C@H](CC(C)C)N(CC2CCCCC2)C(=O)C1=O | 3 | 9 | nt | -12 | -3 | 3 | nt | nt | nt
CN1C(=O)C(=O)N2C(=C[C@]3(c4c[nH]c5ccccc45)c4ccccc4N[C@H]23)C1=O | 3 | 9 | nt | -3 | nt | 1 | nt | nt | nt
COc1ccc(-n2c(SCC(=O)Nc3ccc(S(=O)(=O)Nc4nccs4)cc3)nnc2-c2cccs2)cc1 | 1 | -16 | nt | -27 | nt | 1 | nt | nt | nt
CCn1c(C)cc(/C=C2\NC(=O)N(Cc3ccccc3)C2=O)c1C | -11 | 3 | 4 | 1 | 2 | 17* | 1 | -3 | -4
Cc1[nH]c(=O)[nH]c1C(=O)CCCCC(=O)OCC(=O)Nc1ccccn1 | 6 | 6 | 26 | 4 | 8 | 82* | 0 | -2 | 81*
CCCCCCCn1c(NC(=O)CC)nc2ccccc21 | 5 | 9 | -2 | 7 | 0 | 23* | 0 | -1 | 31*
CCOC(=O)NNC1CC(=O)N(c2ccccc2)C1=O (configuration not stated) | 4 | 0 | 22 | 0 | 9 | 18* | 1 | -5 | 2
SMILES | TDP2 inh | SIAE inh | HTRA1 inhibitor | ABHD4 inh | TCR-CD3 inh | LEDGF integ inh | IN multimer up | TR-FRET interf | LEDGF integ conf
CC(C)N1C(=O)S/C(=C\c2ccc(-c3ccc(Cl)c(C(=O)O)c3)o2)C1=O | -14 | -4 | -17 | 26 | -3 | 37* | 1 | -4 | 5
CN(C)c1ccc(NC(=O)CSc2nnc(-c3ccco3)c(-c3ccco3)n2)cc1 | 7 | 10 | 14 | 22 | 0 | 11 | nt | nt | nt
COc1ccc(CCNC(=O)Cn2c(=O)oc3cc(Cl)ccc32)cc1OC | 4 | 2 | -6 | 1 | 1 | 34* | 0 | 1 | -1
Cc1ccc(C)c(NC(=O)C2CCCN2S(=O)(=O)c2cccc3cccnc23)c1 (configuration not stated) | 10 | -2 | nt | 5 | nt | 1 | nt | nt | nt
Cc1ccc(C(=O)N2CCN(c3ccc(NC(=O)c4cccnc4)cc3)CC2)cc1 | 1 | 9 | -1 | -11 | 6 | -3 | nt | nt | nt
CCc1cc(=O)oc2cc(C)c(CN3CCCC(C)C3)c(O)c12 (configuration not stated) | 0 | 0 | 2 | 17 | 0 | 19* | 1 | -4 | 20*
O=S1(=O)C=CCN1Cc1cn(Cc2ccc(Cl)cc2)nn1 | 5 | -1 | nt | 2 | nt | 2 | nt | nt | nt
C(CCN1CCOCC1)CN1CCOCC1 | 4 | 0 | nt | -1 | -1 | -3 | nt | nt | nt
Nc1[nH]c(C(=O)c2ccccc2)c(-c2ccc(F)cc2)c1C(=O)NCCc1c[nH]c2ccccc12 | 2 | 9 | nt | 20 | -7 | -2 | nt | nt | nt
CC(C)c1ccc(/C=C/C(=O)NCCCc2ccccc2)cc1 | -16 | 0 | -35 | -5 | 6 | 76* | 3 | -15 | -1
CNC(=O)c1ccc(CN(C)CC(=O)Nc2ccccc2C(=O)NC2CC2)cc1 | 5 | -1 | 3 | 5 | -1 | 75* | -1 | 4 | -2
CCCCCCCCN1C(=O)[C@@H](CC(=O)N2CCN(C(=O)c3ccco3)CC2)C[C@@]2(C(=O)OC)C1=C[C@H](C1CCCC1)O[C@@H]2C | 6 | -2 | nt | 5 | 1 | -3 | nt | nt | nt
O=C1C(=Cc2cccc(O)c2O)SC(=S)N1CCCN1CCOCC1 | 2 | 7 | 23 | 23 | 7 | 24* | 18* | -66 | 10
